From ChEMBL document CHEMBL3352241, “Design, synthesis and pharmacological evaluation of chalcone derivatives as acetylcholinesterase inhibitors” (Bioorg Med Chem, 2014)
pIC50, pKi: −log10 of the molar value.

What was measured:
[1] = Octanol-water partition coefficient, log P of the compound at pH 7.4 by classical shake-flask method; type: physicochemical
Cholinesterase = Cholinesterase (Homo sapiens, UniProt P06276); assay: Inhibition of BuChE (unknown origin) using butyrylthiocholine iodide as substrate incubated for 25 mins by Ellman's method
Sequence of Cholinesterase (P06276 whole entry): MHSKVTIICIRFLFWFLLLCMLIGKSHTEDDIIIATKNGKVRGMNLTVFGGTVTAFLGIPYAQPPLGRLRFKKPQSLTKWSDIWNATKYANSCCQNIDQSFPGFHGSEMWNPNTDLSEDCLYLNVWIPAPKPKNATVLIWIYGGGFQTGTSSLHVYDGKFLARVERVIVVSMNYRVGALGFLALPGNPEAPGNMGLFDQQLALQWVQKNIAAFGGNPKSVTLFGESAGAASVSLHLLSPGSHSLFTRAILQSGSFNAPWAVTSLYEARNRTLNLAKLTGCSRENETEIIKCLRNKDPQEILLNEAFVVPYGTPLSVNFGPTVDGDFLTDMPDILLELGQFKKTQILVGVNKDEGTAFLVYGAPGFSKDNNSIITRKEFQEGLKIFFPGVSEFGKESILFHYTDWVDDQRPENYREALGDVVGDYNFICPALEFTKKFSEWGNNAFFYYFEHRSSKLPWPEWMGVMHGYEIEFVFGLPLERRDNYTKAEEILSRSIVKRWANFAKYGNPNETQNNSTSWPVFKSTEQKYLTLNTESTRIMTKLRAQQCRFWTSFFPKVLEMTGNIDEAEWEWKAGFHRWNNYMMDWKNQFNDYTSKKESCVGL
Method in brief: (§1)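 Ellman spectrophotometric assay, slightly modified. Compounds were dissolved in tween 80 (0.06% final per reaction), then diluted in 2% tween 80–water. The enzyme, substrate (acetylthiocholine iodide for AChE, butyrylthiocholine iodide for BuChE) and compound were incubated in Na2HPO4/NaH2PO4 buffer pH 8.0 at 30 °C for 25 min. IC50 was calculated by the Bliss method and reported as mean ± SD.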

[2] = biological target: Cholinesterases; ACHE & BCHE (Homo sapiens) (UniProt P06276+P22303); assay: Selectivity ratio of IC50 for BChE (unknown origin) to IC50 for AChE (unknown origin)
Sequence of Cholinesterases; ACHE & BCHE (Homo sapiens) (P06276 whole entry, looked up): as the sequence (P06276 whole entry) above
Sequence of Cholinesterases; ACHE & BCHE (Homo sapiens) (P22303 whole entry, looked up): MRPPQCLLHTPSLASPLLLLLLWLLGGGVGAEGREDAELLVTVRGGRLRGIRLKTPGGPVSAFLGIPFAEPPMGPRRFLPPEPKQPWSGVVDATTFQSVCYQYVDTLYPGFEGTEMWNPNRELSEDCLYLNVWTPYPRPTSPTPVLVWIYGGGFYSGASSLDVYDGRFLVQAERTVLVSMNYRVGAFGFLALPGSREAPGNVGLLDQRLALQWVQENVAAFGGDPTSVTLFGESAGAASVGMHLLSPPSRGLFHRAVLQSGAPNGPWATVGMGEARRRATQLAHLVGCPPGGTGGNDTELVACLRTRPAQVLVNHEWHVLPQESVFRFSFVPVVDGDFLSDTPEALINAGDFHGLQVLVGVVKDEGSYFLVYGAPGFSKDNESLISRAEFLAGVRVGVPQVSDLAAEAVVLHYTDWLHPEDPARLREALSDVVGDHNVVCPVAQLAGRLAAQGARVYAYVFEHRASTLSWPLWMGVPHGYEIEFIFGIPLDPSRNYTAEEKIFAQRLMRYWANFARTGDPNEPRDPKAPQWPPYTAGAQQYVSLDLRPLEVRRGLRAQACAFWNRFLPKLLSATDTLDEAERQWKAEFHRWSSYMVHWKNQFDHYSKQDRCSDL

Acetylcholinesterase [3] = biological target: T1, Acetylcholinesterase (Homo sapiens, UniProt P22303); assay: Inhibition of AChE (unknown origin) using acetylthiocholine iodide as substrate incubated for 25 mins by Ellman's method
T1 sequence (P22303 whole entry): as the sequence (P22303 whole entry, looked up) above
Method in brief: as §1, with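 “min. The reaction was stopped with 20% SDS, 10 mmol/L DTNB was added, and absorbance was read at 412 nm. Five concentrations per compound, in triplicate, spanned 20–80% inhibition.” for “min.”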

Acetylcholinesterase [4] = biological target: T1, Acetylcholinesterase; assay: Non-competitive inhibition of AChE (unknown origin) incubated for 25 mins by Lineweaver-Burk plot analysis
Acetylcholinesterase [5] = biological target: T1, Acetylcholinesterase; assay: Competitive inhibition of AChE (unknown origin) incubated for 25 mins by Lineweaver-Burk plot analysis

| Structure (SMILES) | logD [1] | pIC50 (Cholinesterase) | Ratio IC50 [2] | pIC50 (Acetylcholinesterase [3]) | pKi (Acetylcholinesterase [4]) | pKi (Acetylcholinesterase [5]) |
| --- | --- | --- | --- | --- | --- | --- |
| CCN(CC)CCCCOc1ccc(C(=O)/C=C/c2ccccc2)cc1 | 1.74 | 4.99 | 0.44 | 4.63 |  |  |
| CCCCN(CCCC)CCCCCCOc1ccc(C(=O)/C=C/c2ccccc2)cc1 | 2.19 | 4.12 | 0.46 | 3.79 |  |  |
| CCN(CC)CCCOc1ccc(C(=O)/C=C/c2ccccc2)cc1 | 1.71 | 4.70 | 0.89 | 4.65 |  |  |
| CN(C)CCCCCOc1ccc(C(=O)/C=C/c2ccccc2)cc1 | 1.73 | 4.76 | 1.33 | 4.88 |  |  |
| CCCN(CCC)CCOc1ccc(C(=O)/C=C/c2ccccc2)cc1 | 1.86 | 4.28 | 0.81 | 4.19 |  |  |
| CN(C)CCCOc1ccc(C(=O)/C=C/c2ccccc2)cc1 | 1.59 | 4.49 | 3.08 | 4.98 |  |  |
| CCN(CC)CCOc1ccc(C(=O)/C=C/c2ccccc2)cc1 | 1.61 | 4.50 | 4.14 | 5.12 |  |  |
| CCCN(CCC)CCCCCOc1ccc(C(=O)/C=C/c2ccccc2)cc1 | 2.01 | 4.40 | 2.09 | 4.53 |  |  |
| CN(C)CCOc1ccc(C(=O)/C=C/c2ccccc2)cc1 | 1.49 | 4.69 | 4.35 | 5.33 | 5.45 | 5.10 |
| CCCCN(CCCC)CCCOc1ccc(C(=O)/C=C/c2ccccc2)cc1 | 2.06 | 4.17 | 0.45 | 3.82 |  |  |
| CCCN(CCC)CCCOc1ccc(C(=O)/C=C/c2ccccc2)cc1 | 1.91 | 4.99 | 0.41 | 4.61 |  |  |
| CCCCN(CCCC)CCCCCOc1ccc(C(=O)/C=C/c2ccccc2)cc1 | 2.14 | 4.01 |  | 4.11 |  |  |
| CCN(CC)CCCCCCOc1ccc(C(=O)/C=C/c2ccccc2)cc1 | 1.91 | 4.73 | 0.37 | 4.30 |  |  |
| CCCCN(CCCC)CCCCOc1ccc(C(=O)/C=C/c2ccccc2)cc1 | 2.09 | 4.38 | 1.91 | 4.66 |  |  |
| CCCN(CCC)CCCCCCOc1ccc(C(=O)/C=C/c2ccccc2)cc1 | 2.07 | 4.39 | 0.92 | 4.36 |  |  |
| O=C(/C=C/c1ccccc1)c1ccc(O)cc1 [4'-HYDROXYCHALCONE] |  | < 3.30 |  | < 3.30 |  |  |
| CN(C)CCCCOc1ccc(C(=O)/C=C/c2ccccc2)cc1 | 1.64 | 4.93 | 1.32 | 5.05 |  |  |
| CCN(CC)CCCCCOc1ccc(C(=O)/C=C/c2ccccc2)cc1 | 1.84 | 4.58 | 0.77 | 4.47 |  |  |
| CCCCN(CCCC)CCOc1ccc(C(=O)/C=C/c2ccccc2)cc1 | 2 | 3.55 | 1.1 | 3.60 |  |  |
| CCCN(CCC)CCCCOc1ccc(C(=O)/C=C/c2ccccc2)cc1 | 1.95 | 5.05 | 1.5 | 5.23 |  |  |
| CN(C)CCCCCCOc1ccc(C(=O)/C=C/c2ccccc2)cc1 | 1.8 | 4.98 | 0.73 | 4.85 |  |  |
